Data as given in ChEMBL document CHEMBL1149332, “Synthesis of benzoylpyrimidines as antagonists of the corticotropin-releasing factor-1 receptor” (Bioorg Med Chem Lett, 2004).

What follows are molecules tested against T1, Corticotropin-releasing factor receptor 1 (Homo sapiens, UniProt P34998) (assay: Inhibition of CRF-stimulated cAMP production in cells expressing CRF1 receptor). Conditions: not given.
T1 sequence (P34998 whole entry): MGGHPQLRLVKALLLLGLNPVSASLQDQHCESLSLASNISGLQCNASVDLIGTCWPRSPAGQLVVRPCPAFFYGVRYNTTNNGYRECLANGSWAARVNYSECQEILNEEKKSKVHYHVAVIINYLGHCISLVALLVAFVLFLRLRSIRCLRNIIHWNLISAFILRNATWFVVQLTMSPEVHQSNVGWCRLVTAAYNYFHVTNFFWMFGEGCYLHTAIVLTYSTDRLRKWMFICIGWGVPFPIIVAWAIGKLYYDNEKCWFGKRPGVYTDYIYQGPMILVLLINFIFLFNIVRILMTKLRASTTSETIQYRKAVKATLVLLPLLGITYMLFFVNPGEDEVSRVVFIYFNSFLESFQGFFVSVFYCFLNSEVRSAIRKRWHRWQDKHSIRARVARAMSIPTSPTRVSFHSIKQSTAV
Procedure, shortened: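 CHO cells expressing the CRF1 receptor; antagonism of CRF-stimulated cAMP production measured over a range of compound concentrations, with IC50 taken from the concentration-response.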

Compound | IC50 [nM]
CCCN(CC1CC1)c1nc(C)nc(C(=O)c2c(C)cc(C)cc2C)c1C | 1200
CCCN(CC1CC1)c1nc(C)nc(C(=O)c2c(OC)cc(OC)cc2OC)c1C | 1000

What follows are molecules tested against Corticotropin releasing factor receptor (Rattus norvegicus, UniProt P47866+P35353) (assay: Inhibition of CRF-stimulated ACTH release in primary rat anterior pituitary cells). Conditions: pituitary gland cell.
Format: functional, cell-based

Compound | IC50 [nM]
CCCN(CC1CC1)c1nc(C)nc(C(=O)c2c(C)cc(C)cc2C)c1C | 980

These molecules were tested against T1, Corticotropin-releasing factor receptor 1 (assay: Binding affinity for recombinant human CRF1 receptor). Conditions: not given.

Compound | Ki [nM]
CCCN(CC1CC1)c1cc(C(=O)c2c(C)c(C)c(C)c(C)c2C)nc(C)n1 | > 10000
CCC(CC)Nc1nc(C)nc(C(=O)c2c(C)cc(C)cc2C)c1C | 220
CCCN(CC1CC1)c1nc(C)nc(C(=O)c2c(C)cc(C)cc2C)c1C | 15
Cc1cc(C)c(C(=O)c2nc(C)nc(N3CCCC3)c2C)c(C)c1 | > 10000
CCCN(CC1CC1)c1cc(C)nc(C(=O)c2c(OC)cc(OC)cc2OC)n1 | 630
CCCN(CCC)c1nc(C)nc(C(=O)c2c(C)cc(C)cc2C)c1C | 58
CCCN(CC1CC1)c1nc(C)nc(C(=O)c2c(OC)cc(OC)cc2OC)c1C | 38
CCCN(CC1CC1)c1nc(C)nc(C(=O)c2c(C)c(C)c(C)c(C)c2C)c1C | 5100
C=CCc1c(C(=O)c2c(C)cc(C)cc2C)nc(C)nc1N(CCC)CC1CC1 | 31
CCCN(CC1CC1)c1nc(C)nc(C(=O)c2c(CC)cc(CC)cc2CC)c1C | 13
Cc1cc(C)c(C(=O)c2nc(C)nc(N3CCOCC3)c2C)c(C)c1 | > 10000
CCCN(CC1CC1)c1nc(C)nc(C(=O)c2ccccc2C)c1C | 810
CCN(c1ccccc1)c1nc(C)nc(C(=O)c2c(C)cc(C)cc2C)c1C | 470
CCCN(CC1CC1)c1nc(C)nc(C(=O)c2c(C)cc(C)cc2C)c1CC | 55
COC[C@@H]1CCCN1c1nc(C)nc(C(=O)c2c(C)cc(C)cc2C)c1C | 380
C=CCN(CC=C)c1nc(C)nc(C(=O)c2c(C)cc(C)cc2C)c1C | 38
CCCN(CC1CC1)c1cc(C(=O)c2c(OC)cc(OC)cc2OC)nc(C)n1 | 1100
C=C(c1nc(C)nc(N(CCC)CC2CC2)c1C)c1c(OC)cc(OC)cc1OC | 560
CCCN(CC1CC1)c1nc(C)nc(C(O)c2c(CC)cc(CC)cc2CC)c1C (centres undefined) | 360
CCCN(CC1CC1)c1nc(C)nc(Cc2c(OC)cc(OC)cc2OC)c1C | 26
CCCN(CC1CC1)c1nc(C)nc(C(O)c2c(C)cc(C)cc2C)c1C (centres undefined) | 79
CCCN(CC1CC1)c1nc(C)nc(C(C)(C)c2c(OC)cc(OC)cc2OC)c1C | > 10000
CCCN(CC1CC1)c1cc(C(=O)c2c(C)cc(C)cc2C)nc(C)n1 | 200
CCCN(CC1CC1)c1nc(C)nc(C(=O)c2ccc(OC)cc2OC)c1C | 810
CCCN(CCO)c1nc(C)nc(C(=O)c2c(C)cc(C)cc2C)c1C | 540
CCCN(CC1CC1)c1nc(C)nc(Nc2c(Cl)cc(Cl)cc2Cl)c1Cl | 2.7
